Assay outcomes deposited in PubChem BioAssay by several laboratories.
S1P3 agonist = S1P3 (human) receptor agonism; activation, % at 4.5 µM; S1P3 NFAT-BLA reporter cells, FRET ratio; relative to 1 µM S1P, basal subtracted; actives 0.1% (n = 60,000); Q99500;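 active means activation above the screen-wide mean plus 3 SD, cut at about 4.5% in these data, passing the limit was not always enough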
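Assay system: CHO cells stably expressing human S1P3, Gα16 and NFAT-β-lactamase reporter. Timing: overnight plating, 4 h compound 37 °C, 2 h substrate RT. Signal: β-lactamase FRET emission ratio 460/535 nm. Measure: percent activation versus median 1 µM S1P response, basal-subtracted, per plate. Repeats: primary screen single test, confirmation screen in triplicate.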
5HT1a ag = activates the human 5-HT1a serotonin receptor; CHO 5-HT1a Ga15 NFAT-bla reporter, FRET ratio; 0% basal, 100% maximal reference agonist; activation, % at 10 µM; actives 0.56% (n = 65,000); AID 567;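 active means activation above the screen-wide mean activation plus 3 SD, cut at about 19% in these data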
HTR1E antagonist = 5-HT1E (human) receptor antagonism; P28566; CHO 5-HT1E Ga15 NFAT-bla reporter, FRET, antagonist; inhibition, % at 6 µM; actives 0.99% (n = 65,000); AID 571;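 active means inhibition above a set limit, the mean inhibition across every tested compound plus 3 SD, cut at about 29% in these data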;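 further: signal is the 460 over 535 nm emission ratio of beta-lactamase substrate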
Target sequence (P28566 whole entry, looked up): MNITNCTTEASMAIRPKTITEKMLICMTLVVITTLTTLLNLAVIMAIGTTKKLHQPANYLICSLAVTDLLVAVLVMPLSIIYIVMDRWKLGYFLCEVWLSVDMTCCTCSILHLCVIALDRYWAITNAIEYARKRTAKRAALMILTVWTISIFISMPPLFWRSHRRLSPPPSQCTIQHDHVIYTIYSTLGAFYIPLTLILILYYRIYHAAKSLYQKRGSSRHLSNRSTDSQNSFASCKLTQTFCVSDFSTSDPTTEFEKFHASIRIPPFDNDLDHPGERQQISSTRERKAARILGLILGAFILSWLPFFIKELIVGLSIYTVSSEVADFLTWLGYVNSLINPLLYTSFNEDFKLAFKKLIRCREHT
E coli RNAP = blocks E. coli RNA polymerase transcription. actives 0.2% (n = 62,000). AID 559. P0A8V2. fluorescence transcription assay. inhibition, %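 (tested at 10 µM)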; in the data active means inhibition above about 20%
5-HT1A blocker = antagonists of human 5-HT1a serotonin receptor; inhibition, % at 10 µM; AID 612; actives 0.68% (n = 62,000); P08908; CHO 5-HT1a Ga15 NFAT-bla reporter, antagonist mode;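 active means inhibition above the mean of all tested compounds plus 3 SD, cut at about 43% in these data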;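 further: receptor stimulated by 5-CT agonist at 100 nM near EC80; beta-lactamase reporter measured by ratiometric fluorescence of a cleavable substrate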
HTR1E agonist = 5-HT1E (human) receptor agonism; actives 0.69% (n = 65,000); activation, % at 6 µM; P28566; AID 574; CHO 5-HT1E Ga15 NFAT-bla reporter, FRET; 0% DMSO wells, 100% control agonist wells;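 active means activation above a set limit, the screen-wide mean activation plus 3 SD, cut at about 8.5% in these data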
A number is an active result; – = inactive; · = no result shown. Shown are actives, neighbours in structure and some others; about 2.6% of the full set was active somewhere.

SMILES	S1P3 agonist	5HT1a ag	HTR1E antagonist	E coli RNAP	5-HT1A blocker	HTR1E agonist
Cc1cccc(C)c1NC1=NC(C)(C)N=C(N)N1	–	–	–	–	–	–
COC(=O)c1ccc(CSc2nc(C)nc3sc(C)c(C)c23)o1	–	–	33.3	–	50.1	–
CC(Oc1ccc(NC(=O)c2ccco2)cc1)C(=O)N1c2ccccc2CC1C (centres undefined)	–	–	–	–	–	–
COc1cccc(C(=O)Cn2c(N3CCCCC3)nc3c2c(=O)n(C)c(=O)n3C)c1	–	–	–	–	–	–
COc1ccc(OC)c(NC(=O)CSCc2cnn(-c3ccccc3)c2-n2cccc2)c1	–	–	–	–	57	–
CCCCC(CC)Cn1c2nc3ccccc3nc2c2c(=N)oc(C)nc21 (centres undefined)	·	–	–	–	–	–
O=C(c1ccco1)n1nc(-c2ccccc2)nc1NCc1ccco1	–	–	–	–	–	–
CCn1c(C(=O)N2CCC(C(=O)NCc3ccc4c(c3)OCO4)CC2)cc2sccc21	–	20	–	–	–	–
COc1c2ccoc2nc2c(OC)c(OCC(O)C(C)(C)O)ccc12 (centres undefined)	–	–	–	–	–	–
CCC(C(=O)NC1CCCC1)N(Cc1ccco1)C(=O)Cn1nnc(-c2ccc(C)cc2)n1 (centres undefined)	–	–	–	–	–	9.0
COCCCn1c(SCC(=O)NC(C)(C)C)nnc1-c1ccccc1	–	–	–	–	–	–
Cc1sc2ncnc(SC(C)C#N)c2c1C (centres undefined)	–	–	31	–	–	–
COC(=O)c1ccccc1NC1c2ccccc2C(=O)N1c1cccnc1 (centres undefined)	–	56	–	–	–	–
CCn1c(SCC(=O)Nc2nccs2)nnc1-c1ccccc1	–	–	–	–	–	–
CCOC(=O)C(C)Oc1ccc(C2NC(=O)NC(C)=C2C(C)=O)cc1Br (centres undefined)	–	–	–	–	–	–
COc1cccc(C(=O)Cn2c(=N)n(C)c3ccccc32)c1	–	–	–	–	46.8	–
Cc1ccc(-c2cc(C(F)(F)F)c(C#N)c(SCCC#N)n2)o1	–	34	–	–	–	–
c1ccc(C(Cc2nc(-c3cccnc3)no2)c2ccccc2)cc1	20	–	–	–	–	–
COc1ccc(OC)c(C2=Nn3c(nnc3-c3cc(OC)c(OC)c(OC)c3)SC2)c1	–	–	44.2	–	–	–
O=C1c2ccccc2C(=O)N1Cc1nc(-c2cccnc2)no1	–	–	–	–	–	–
Cc1occc1-c1nnc(SCC(=O)NC(C)(C)C)n1C(C)c1ccccc1 (centres undefined)	–	–	–	–	–	43
CCOc1ccc2cc(S(=O)(=O)N3CCOCC3)ccc2c1	–	–	–	–	–	8.7
O=C(NCCCN1CCN(c2cccc(Cl)c2)CC1)c1ccc(N2CCCC2=O)cc1	·	–	–	–	46.2	–
Cc1nc(SCCO)c2oc3ccccc3c2n1	–	–	–	–	–	–
Cc1ccc(-c2cc(-c3ccc(C)o3)nc(N)c2C#N)cc1	–	–	–	–	–	–
SMILES	S1P3 agonist	5HT1a ag	HTR1E antagonist	E coli RNAP	5-HT1A blocker	HTR1E agonist
OCCOCCOCCn1c2ccccc2c2ccccc21	–	–	–	–	–	–
CC(C)Nc1nnc(SCC(=O)Nc2ccc(F)cc2)s1	–	–	–	–	–	–
COc1ccccc1N1CCN(Cc2ccsc2)CC1	–	40	–	–	–	21
Cc1ccccc1N1C(=O)C2ON(c3ccccc3)C(c3cccnc3)C2C1=O (centres undefined)	–	–	–	–	·	–
COc1cccc(-c2cc(C(F)(F)F)nc(N3CCCCC3)n2)c1	·	99	–	–	–	–
COc1ccc(-n2c(NC(=O)c3ccco3)c(C#N)c3nc4ccccc4nc32)cc1	–	22.1	–	–	–	–
Cc1cc(NCCN2CCOCC2)n2nc(C)c(-c3ccc(Cl)cc3)c2n1	–	–	32	–	–	–
CCCn1c(SCC(=O)N2CCN(S(=O)(=O)c3ccc(Cl)cc3)CC2)n[nH]c1=O	–	–	–	–	–	9.0
O=C(NCCCN1CCN(c2cccc(Cl)c2)CC1)c1cccc(N2CCCC2=O)c1	·	–	–	–	89.0	–
CCOC(=O)c1ccc2[nH]c(C)c(CCC(C)=O)c(=O)c2c1	–	–	–	–	–	–
O=C1OC(Nc2ccc3c(c2)OCO3)c2ccccc21 (centres undefined)	·	–	–	–	–	–
CCOC(=O)C1CCCN(C(=O)Cn2nc(Cc3cccnc3)c3ccccc3c2=O)C1 (centres undefined)	–	38	–	–	–	–
N=c1c2c(-c3ccccc3)c(-c3ccccc3)n(Cc3ccco3)c2ncn1Cc1ccco1	–	–	–	–	57	–
COc1cc2c(cc1OC)-c1cc(Nc3ccc4c(c3)OCCO4)nc(=O)n1CC2	–	–	40	–	–	–
CC(=O)Nc1nc(C)nc(-c2ccccc2)c1C(C)=O	–	–	–	–	–	–
CN1CCN(/C(=N\O)c2nonc2N)CC1	–	–	–	–	–	55
COc1ccc(CC(=O)Nc2cccc(-c3nnc(-c4ccc(C)cc4)o3)c2)cc1OC	–	–	33.7	–	–	–
COC(=O)c1cccc(NC(=O)CSc2nc(=O)cc(N)n2-c2ccccc2)c1	–	–	–	–	–	–
O=C(O)CCC(=O)N1CCN(c2cccc(Cl)c2)CC1	–	–	–	–	–	21
CN(C)S(=O)(=O)N1CCC(C(=O)O)(c2ccccc2)CC1	–	–	–	–	–	–
Cc1ccc(S(=O)(=O)N2CC3(C)CN(S(=O)(=O)c4ccc(C)cc4)CC(C)(C2)C3O)cc1 (centres undefined)	–	–	–	–	–	9.9
CCN1CCN(C(=O)C2c3cc(OC)c(OC)cc3C(=O)N(C)C2c2ccc(SC)cc2)CC1 (centres undefined)	·	–	–	–	59.7	–
Cc1ccc(N2CC(C(=O)NCc3cccnc3)CC2=O)cc1 (centres undefined)	–	–	–	–	–	–
CCCC(=O)N1CCN(c2ccc(NC(=O)c3cc4ccccc4o3)cc2Cl)CC1	–	–	44	–	–	–
CCOc1ccccc1C(=O)Nc1nncs1	–	–	–	–	–	–
Cc1c(-n2cc(C(=O)c3ccccc3O)cc(C#N)c2=O)c(=O)n(-c2ccccc2)n1C	–	325	–	–	–	–
Cc1c(NC(=O)C(C#N)=C2CCCCC2)c(=O)n(-c2ccccc2)n1C	–	–	–	–	–	–
O=C(Nc1ccc(-c2nc3ncccc3o2)cc1)c1ccc(Br)o1	–	–	62	–	–	–
